Reference: ChEMBL document CHEMBL1926624, “Secondary metabolites from the roots of Neolitsea daibuensis and their anti-inflammatory activity” (J Nat Prod, 2011)
≈ marks a conversion by molar mass, not a printed value.

Experiments:
[1] = biological target: T1, Nitric oxide synthase, inducible (Mus musculus, UniProt P29477); experiment: Inhibition of iNOS-mediated NO production in LPS-stimulated mouse RAW264.7 cells after 24 hrs by Griess reagent method; format: cell-based
T1 sequence (P29477 whole entry): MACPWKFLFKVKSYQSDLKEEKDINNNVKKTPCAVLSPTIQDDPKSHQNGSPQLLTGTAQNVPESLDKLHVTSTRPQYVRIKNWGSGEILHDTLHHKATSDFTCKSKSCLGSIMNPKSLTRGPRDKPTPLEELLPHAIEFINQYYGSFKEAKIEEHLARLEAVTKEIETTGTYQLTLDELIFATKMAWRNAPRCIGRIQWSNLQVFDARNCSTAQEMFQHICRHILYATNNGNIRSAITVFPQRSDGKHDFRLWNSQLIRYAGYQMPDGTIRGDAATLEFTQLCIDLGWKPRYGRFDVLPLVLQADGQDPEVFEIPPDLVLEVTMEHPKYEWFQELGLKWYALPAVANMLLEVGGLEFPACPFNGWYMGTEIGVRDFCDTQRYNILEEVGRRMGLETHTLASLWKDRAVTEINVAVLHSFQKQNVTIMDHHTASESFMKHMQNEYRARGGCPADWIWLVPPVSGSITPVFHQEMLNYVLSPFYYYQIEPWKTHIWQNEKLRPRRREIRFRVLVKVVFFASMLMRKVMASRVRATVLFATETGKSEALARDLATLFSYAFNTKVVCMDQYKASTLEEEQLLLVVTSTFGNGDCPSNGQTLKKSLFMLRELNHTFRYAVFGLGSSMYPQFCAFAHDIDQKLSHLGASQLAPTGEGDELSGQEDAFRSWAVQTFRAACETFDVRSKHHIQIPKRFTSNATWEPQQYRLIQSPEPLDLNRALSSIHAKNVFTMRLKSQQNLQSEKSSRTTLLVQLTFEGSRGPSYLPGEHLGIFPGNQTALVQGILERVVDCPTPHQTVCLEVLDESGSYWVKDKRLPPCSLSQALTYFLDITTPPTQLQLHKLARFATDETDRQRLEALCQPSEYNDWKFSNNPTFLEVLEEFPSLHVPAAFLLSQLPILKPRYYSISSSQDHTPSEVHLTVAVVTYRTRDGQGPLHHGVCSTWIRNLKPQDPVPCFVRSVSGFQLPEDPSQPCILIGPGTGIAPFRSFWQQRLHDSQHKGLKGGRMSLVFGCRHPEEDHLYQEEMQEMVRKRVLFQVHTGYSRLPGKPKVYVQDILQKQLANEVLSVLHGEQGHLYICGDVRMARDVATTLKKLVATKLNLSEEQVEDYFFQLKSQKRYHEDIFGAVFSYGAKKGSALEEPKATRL
Outline: (§1)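 RAW 264.7 murine macrophages in DMEM with 10% FCS were grown to confluence for 24 h, then held serum-free for 4 h. Test agent, or 0.1% DMSO vehicle, was given with LPS (200 ng/mL) for 24 h. Supernatant nitrite was measured with Griess reagent (10 min, room temperature) at A550 against a NaNO2 standard curve. % inhibition is relative to vehicle+LPS; Emax at 100 μM; IC50 = concentration giving 50% Emax; n = 4−6.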

[2] = Cytotoxicity against mouse RAW264.7 cells assessed as reduction in cell viability after 3 hrs by alamar blue assay; format: cell-based
Outline: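 Viability was tested in the same RAW 264.7 wells after the supernatant was removed for nitrite. 10% AlamarBlue in DMEM was added and the plates incubated at 37 °C. Absorbance was read at 570/600 nm against cell-free blanks, with LPS+vehicle wells set as 100% viability. CC50 = concentration lowering viability by 50%; mean ± SE.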

[3] = biological target: T2, Nitric oxide synthase, inducible (Mus musculus) (UniProt P29477); experiment: Inhibition of iNOS-mediated NO production in LPS-stimulated mouse RAW264.7 cells after 24 hrs by Griess reagent method relative to control; format: cell-based; outline: as §1
T2 sequence (whole entry): T1 sequence (P29477 whole entry)

[4] = test system: RAW264.7; experiment: Cytotoxicity against mouse RAW264.7 cells assessed as reduction in cell viability at 50 uM after 3 hrs by alamar blue assay; format: cell-based; settings: raw264.7, 3 h
[5] = biological target: T2, Nitric oxide synthase, inducible (Mus musculus); experiment: Inhibition of iNOS-mediated NO production in LPS-stimulated mouse RAW264.7 cells at 25 uM after 24 hrs by Griess reagent method relative to control; format: cell-based
Outline: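 Confluent RAW 264.7 cells, serum-starved 4 h, received test agent at 25 μM, or 0.1% DMSO vehicle, together with LPS (200 ng/mL) for 24 h. Supernatant nitrite was read by Griess reaction, A550, against a NaNO2 standard curve. Result is maximal inhibition expressed as % of vehicle+LPS nitrite; n = 4−6.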

[6] = Antiinflammatory activity in human neutrophils assessed as inhibition of […] superoxide anion production; format: functional, cell-based; settings: Neutrophil
[7] = Antiinflammatory activity in human neutrophils assessed as inhibition of fMLP-induced superoxide anion production; format: functional, cell-based; settings: Neutrophil

SMILES	IC50 [1] [µM]	CC50 at 3 h [2] [µM]	Emax [3] [%]	Activity [4]	Emax [5] [%]	IC50 [6] [µg/mL]	IC50 [7] [µg/mL]	inhibition [3]
COc1cc(O)c2c(c1)O[C@H](c1ccc(O)cc1)CC2=O [SAKURANETIN]	19.6	> 100	85.2	–	–	–	–	–
C=C[C@@]1(C)Cc2occ(C)c2[C@@H]2OC(=O)C(=C)[C@@H]21 [ISOLINDERALACTONE]	0.3	66.4	–	Toxic	100	–	–	–
N=C(N)NN [PIMAGEDINE]	28.5	> 100	83.5	–	–	–	–	–
Cc1coc2c1[C@H]1C=C(CC[C@@H]3O[C@@]3(C)C2)C(=O)O1 [PSEUDONEOLINDERANE]	–	–	–	–	–	3.21 (≈ 12.3 µM)	3.21 (≈ 12.3 µM)	–
C/C1=C\CCC2=C[C@@H](OC2=O)c2c(C)coc2C1 [LINDERALACTONE]	–	–	–	–	–	8.48 (≈ 34.7 µM)	8.48 (≈ 34.7 µM)	–
N=C(NCCC[C@H](N)C(=O)O)N[N+](=O)[O-] [NITROARGININE]	144	> 100	41.2	–	–	–	–	–
COc1cc2c([nH]c3ccc(O)cc32)c(Cc2ccc(O)cc2)n1 [DAIBUCARBOLINE A]	18.4	94.8	96.1	–	–	–	–	Dose-dependent effect
COc1cc(O)c2c(=O)c(-c3ccc(O)cc3)coc2c1 [PRUNETIN]	10.5	> 100	94.8	–	–	–	–	–
